Key:
[1] = target: Poly [ADP-ribose] polymerase 1 (Homo sapiens, UniProt P09874); experiment: Inhibition of PARP1 (unknown origin)
In short: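 PARP-1 and PI3Kα enzyme inhibition. IC50 taken from dose-response curves and given as mean ± SD of three independent experiments.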

MDA-MB-468 [2] = experiment: Antiproliferative activity against human MDA-MB-468 cells measured after 7 days by Celltiter-glo assay; assay type: functional, cell-based; conditions: MDA-MB-468, 168 h
In short: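 MDA-MB-468 cells grown in RPMI1640 with 10% FBS at 37 °C, 5% CO2. Seeded the day before dosing, grown 12 h, then exposed to a range of concentrations for 7 days. Viability read by CellTiter-Glo luminescence after 10 min at room temperature. Inhibition % = (1 − (RLU cpd − blank)/(RLU DMSO − blank)) × 100. IC50 from nonlinear regression of normalized dose-response.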

MDA-MB-468 [3] = experiment: Induction of apoptosis in human MDA-MB-468 cells assessed as viable cells at 1 uM measured after 72 hrs by Annexin V-FITC/propidium iodide staining based flow cytometry (reference value: 95.2%); assay type: functional; conditions: read-out: Activity
MDA-MB-468 [4] = experiment: Induction of apoptosis in human MDA-MB-468 cells assessed as early apoptotic cells at 1 uM measured after 72 hrs by Annexin V-FITC/propidium iodide staining based flow cytometry (reference value: 3.88%); assay type: functional
MDA-MB-468 [5] = experiment: Induction of apoptosis in human MDA-MB-468 cells assessed as late apoptotic cells at 1 uM measured after 72 hrs by Annexin V-FITC/propidium iodide staining based flow cytometry (reference value: 0.78%); assay type: functional
MDA-MB-468 [6] = experiment: Induction of apoptosis in human MDA-MB-468 cells assessed as necrotic cells at 1 uM measured after 72 hrs by Annexin V-FITC/propidium iodide staining based flow cytometry (reference value: 0.13%); assay type: functional
[7] = Elimination rate constant in human liver microsomes measured after 1 hr; assay type: ADME, Microsome
In short: (§1)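 Compound incubated 1 h with mouse, rat, dog, monkey or human liver microsomes. Derived values were the elimination rate constant k, the elimination half-life T1/2 and the intrinsic clearance CLint.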

[8] = Elimination rate constant in monkey liver microsomes measured after 1 hr; assay type: ADME, Macaca mulatta, Microsome; conditions: rhesus monkey; in short: as §1
[9] = Elimination rate constant in dog liver microsomes measured after 1 hr; assay type: ADME, Canis lupus familiaris, Microsome; in short: as §1
[10] = Elimination rate constant in rat liver microsomes measured after 1 hr; assay type: ADME, Microsome; in short: as §1
[11] = Elimination rate constant in mouse liver microsomes measured after 1 hr; assay type: ADME, Microsome; in short: as §1
[12] = Elimination half life in human liver microsomes measured after 1 hr; assay type: ADME, Microsome; conditions: read-out: beta t1/2; in short: as §1
[13] = Elimination half life in monkey liver microsomes measured after 1 hr; assay type: ADME, Macaca mulatta, Microsome; conditions: rhesus monkey, read-out: beta t1/2; in short: as §1
[14] = Elimination half life in rat liver microsomes measured after 1 hr; assay type: ADME, Microsome; conditions: read-out: beta t1/2; in short: as §1
[15] = Elimination half life in mouse liver microsomes measured after 1 hr; assay type: ADME, Microsome; conditions: read-out: beta t1/2; in short: as §1
[16] = Intrinsic clearance in human liver microsomes measured after 1 hr; assay type: ADME, Microsome; conditions: read-out: CLH; in short: as §1
[17] = Intrinsic clearance in monkey liver microsomes measured after 1 hr; assay type: ADME, Macaca mulatta, Microsome; conditions: rhesus monkey, read-out: CLH; in short: as §1
[18] = Intrinsic clearance in dog liver microsomes measured after 1 hr; assay type: ADME, Canis lupus familiaris, Microsome; conditions: read-out: CLH; in short: as §1
[19] = Intrinsic clearance in rat liver microsomes measured after 1 hr; assay type: ADME, Microsome; conditions: read-out: CLH; in short: as §1
[20] = Intrinsic clearance in mouse liver microsomes measured after 1 hr; assay type: ADME, Microsome; conditions: read-out: CLH; in short: as §1
[21] = Apparent permeability across basolateral to apical side in human Caco2 cells assessed as drug recovery at 5 uM measured after 120 mins; assay type: ADME, cell-based; conditions: Caco-2, read-out: Drug recovery
In short: (§2)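 Bidirectional permeability run, apical-to-basolateral and basolateral-to-apical. Test compound at 5 µM, incubated 120 min. Papp (10^-6 cm/s), recovery (%) and efflux ratio reported as the mean of two experiments.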

[22] = Apparent permeability across apical to basolateral side in human Caco2 cells at 5 uM measured after 120 mins; assay type: ADME, cell-based; conditions: Caco-2; in short: as §2
[23] = Apparent permeability across basolateral to apical side in human Caco2 cells at 5 uM measured after 120 mins; assay type: ADME, cell-based; conditions: Caco-2; in short: as §2
[24] = Toxicity in Sprague-Dawley rat assessed as change in body weight at 1000 mg/kg, po administered as single dose measured on day 2 (reference value: 273 +/- 15 g); assay type: organism-based; conditions: in vivo, 48 h, time 2 day
[25] = Toxicity in Sprague-Dawley rat assessed as change in body weight at 1000 mg/kg, po administered as single dose measured on day 4 (reference value: 280 +/- 12 g); assay type: organism-based; conditions: in vivo, 96 h, time 4 day
[26] = Toxicity in Sprague-Dawley rat assessed as change in body weight at 1000 mg/kg, po administered as single dose measured on day 7 (reference value: 298 +/- 14 g); assay type: organism-based; conditions: in vivo, 168 h, time 7 day
[27] = Toxicity in Sprague-Dawley rat assessed as death at 1000 mg/kg, po administered as single dose; assay type: organism-based; conditions: in vivo
In short: (§3)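 Sprague-Dawley rats, n = 6 (3 male, 3 female), given a single oral dose of 1000 mg/kg. Deaths and body-weight change were recorded to estimate the maximum tolerated dose.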

[28] = Toxicity in Sprague-Dawley rat administered as single oral dose; conditions: in vivo; in short: as §3
[29] = target: Voltage-gated inwardly rectifying potassium channel KCNH2 (Homo sapiens, UniProt Q12809); experiment: Inhibition of human ERG
Sequence of Voltage-gated inwardly rectifying potassium channel KCNH2 (Q12809 whole entry, canonical isoform): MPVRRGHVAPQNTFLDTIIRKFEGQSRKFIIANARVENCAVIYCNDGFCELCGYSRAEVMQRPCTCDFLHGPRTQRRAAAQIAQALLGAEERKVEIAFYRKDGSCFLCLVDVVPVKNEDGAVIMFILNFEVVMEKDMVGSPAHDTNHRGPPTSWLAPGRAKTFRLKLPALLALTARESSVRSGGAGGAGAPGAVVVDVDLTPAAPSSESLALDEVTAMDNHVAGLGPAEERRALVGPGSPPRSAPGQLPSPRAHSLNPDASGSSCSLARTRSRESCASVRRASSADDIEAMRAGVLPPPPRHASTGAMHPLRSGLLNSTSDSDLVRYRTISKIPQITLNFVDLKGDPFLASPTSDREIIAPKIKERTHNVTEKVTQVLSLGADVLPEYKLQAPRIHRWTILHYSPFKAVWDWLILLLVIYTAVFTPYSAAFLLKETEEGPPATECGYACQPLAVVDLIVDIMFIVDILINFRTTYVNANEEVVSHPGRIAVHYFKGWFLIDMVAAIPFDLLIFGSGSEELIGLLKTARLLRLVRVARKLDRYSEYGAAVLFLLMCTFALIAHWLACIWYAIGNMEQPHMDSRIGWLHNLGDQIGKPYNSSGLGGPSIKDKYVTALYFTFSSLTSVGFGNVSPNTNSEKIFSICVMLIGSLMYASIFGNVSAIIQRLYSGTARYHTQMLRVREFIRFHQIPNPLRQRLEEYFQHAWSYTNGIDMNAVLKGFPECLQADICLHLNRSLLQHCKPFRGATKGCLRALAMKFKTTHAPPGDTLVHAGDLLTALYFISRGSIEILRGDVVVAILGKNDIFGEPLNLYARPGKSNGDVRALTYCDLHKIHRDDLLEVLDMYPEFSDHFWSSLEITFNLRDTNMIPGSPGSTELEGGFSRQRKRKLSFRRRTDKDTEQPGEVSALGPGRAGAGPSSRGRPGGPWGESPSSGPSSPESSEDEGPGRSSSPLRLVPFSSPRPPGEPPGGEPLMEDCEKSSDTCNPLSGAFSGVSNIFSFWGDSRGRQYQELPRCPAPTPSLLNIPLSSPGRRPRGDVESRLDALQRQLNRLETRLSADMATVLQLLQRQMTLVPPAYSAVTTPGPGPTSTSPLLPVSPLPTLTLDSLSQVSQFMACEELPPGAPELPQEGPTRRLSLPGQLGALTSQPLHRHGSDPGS

[30] = target: Phosphatidylinositol 4,5-bisphosphate 3-kinase catalytic subunit gamma isoform (Homo sapiens, UniProt P48736); experiment: Inhibition of PI3Kgamma (unknown origin)
Sequence of Phosphatidylinositol 4,5-bisphosphate 3-kinase catalytic subunit gamma isoform (P48736 whole entry, canonical isoform): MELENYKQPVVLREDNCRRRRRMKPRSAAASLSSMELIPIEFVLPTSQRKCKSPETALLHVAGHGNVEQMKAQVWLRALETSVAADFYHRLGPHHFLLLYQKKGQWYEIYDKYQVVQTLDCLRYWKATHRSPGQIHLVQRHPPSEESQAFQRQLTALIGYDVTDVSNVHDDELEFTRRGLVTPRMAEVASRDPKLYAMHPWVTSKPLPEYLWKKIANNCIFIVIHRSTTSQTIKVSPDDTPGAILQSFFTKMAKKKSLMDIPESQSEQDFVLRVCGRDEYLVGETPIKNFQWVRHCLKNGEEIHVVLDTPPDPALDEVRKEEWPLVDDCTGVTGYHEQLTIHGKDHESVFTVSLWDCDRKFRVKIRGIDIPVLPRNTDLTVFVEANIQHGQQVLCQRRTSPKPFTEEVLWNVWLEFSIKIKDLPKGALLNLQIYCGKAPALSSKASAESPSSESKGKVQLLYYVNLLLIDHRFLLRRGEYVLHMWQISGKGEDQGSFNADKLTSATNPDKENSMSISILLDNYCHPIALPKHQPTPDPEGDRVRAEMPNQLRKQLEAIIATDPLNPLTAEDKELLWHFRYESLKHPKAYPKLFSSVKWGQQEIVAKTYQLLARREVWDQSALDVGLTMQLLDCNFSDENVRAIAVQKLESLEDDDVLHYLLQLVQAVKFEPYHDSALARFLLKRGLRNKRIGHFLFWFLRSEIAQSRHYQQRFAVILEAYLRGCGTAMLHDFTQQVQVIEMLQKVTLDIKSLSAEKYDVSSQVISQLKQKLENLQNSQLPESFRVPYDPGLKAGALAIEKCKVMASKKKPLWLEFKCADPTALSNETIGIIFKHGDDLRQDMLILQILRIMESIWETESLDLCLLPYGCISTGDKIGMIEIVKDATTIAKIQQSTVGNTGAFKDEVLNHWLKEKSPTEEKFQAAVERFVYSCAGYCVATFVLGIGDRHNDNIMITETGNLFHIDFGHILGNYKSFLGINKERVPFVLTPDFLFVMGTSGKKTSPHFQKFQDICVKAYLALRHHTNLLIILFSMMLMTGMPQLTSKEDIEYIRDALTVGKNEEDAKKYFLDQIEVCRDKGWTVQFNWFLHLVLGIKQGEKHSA

MDA-MB-468 [31] = experiment: Antitumor activity against human MDA-MB-468 cells xenografted in BALB/c mouse assessed as tumor growth inhibition at 50 mg/kg, ip administered every two days for 34 days relative to control; conditions: MDA-MB-468, ip, 816 h, read-out: TGI
[32] = Toxicity in MDA-MB-468 cells xenografted BALB/c mouse assessed as change in body weight at 50 mg/kg, ip administered every two days for 34 days measured at 2 days interval during compound dosing; conditions: in vivo, 816 h

Sequence of Poly [ADP-ribose] polymerase 1 (P09874 whole entry): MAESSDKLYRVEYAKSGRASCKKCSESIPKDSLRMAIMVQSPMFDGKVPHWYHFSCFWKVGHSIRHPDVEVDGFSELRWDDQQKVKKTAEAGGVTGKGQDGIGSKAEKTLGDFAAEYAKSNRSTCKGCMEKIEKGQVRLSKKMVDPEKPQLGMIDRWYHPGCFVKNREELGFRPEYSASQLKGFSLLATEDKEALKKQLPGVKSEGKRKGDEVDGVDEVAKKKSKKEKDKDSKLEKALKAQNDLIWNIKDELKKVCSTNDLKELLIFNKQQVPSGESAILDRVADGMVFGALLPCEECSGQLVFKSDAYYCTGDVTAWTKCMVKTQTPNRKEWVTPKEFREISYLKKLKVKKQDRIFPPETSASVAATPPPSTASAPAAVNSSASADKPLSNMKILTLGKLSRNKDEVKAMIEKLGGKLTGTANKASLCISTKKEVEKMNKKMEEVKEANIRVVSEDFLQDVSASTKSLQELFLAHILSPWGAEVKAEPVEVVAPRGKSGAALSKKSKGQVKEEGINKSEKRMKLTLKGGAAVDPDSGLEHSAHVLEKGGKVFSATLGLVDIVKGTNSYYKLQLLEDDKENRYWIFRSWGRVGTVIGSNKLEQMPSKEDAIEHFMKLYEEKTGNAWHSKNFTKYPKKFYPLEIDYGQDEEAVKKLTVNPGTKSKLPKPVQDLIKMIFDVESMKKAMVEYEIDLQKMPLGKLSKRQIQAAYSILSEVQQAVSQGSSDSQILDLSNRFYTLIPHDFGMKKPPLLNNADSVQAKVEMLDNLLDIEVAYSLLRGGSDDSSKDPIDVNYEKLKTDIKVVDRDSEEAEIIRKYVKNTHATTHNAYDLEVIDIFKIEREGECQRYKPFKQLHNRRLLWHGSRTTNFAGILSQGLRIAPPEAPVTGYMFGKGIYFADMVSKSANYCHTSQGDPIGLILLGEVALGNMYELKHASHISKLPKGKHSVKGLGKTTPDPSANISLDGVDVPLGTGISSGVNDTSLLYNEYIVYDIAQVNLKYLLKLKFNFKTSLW

With `NC(=O)c1cccc2cc(C(=O)N3CCN(c4nc(-c5cnc(NC(=O)CN6CCOCC6)cc5C(F)(F)F)nc(N5CCOCC5)n4)CC3)oc12` the IC50 [1] was 0.0138 µM, the IC50 (MDA-MB-468 [2]) was 1.4 µM and the viability at 1 µM (MDA-MB-468 [3]) was 67.2%. It also gave an Activity (MDA-MB-468 [4]) of 15.8%, an Activity (MDA-MB-468 [5]) of 13.5% and an Activity (MDA-MB-468 [6]) of 3.47%. For the same compound, the k el at 1 h [7] was 0.000122 s⁻¹, the k el at 1 h [8] was 0.000255 s⁻¹ and the k el at 1 h [9] was 0.000245 s⁻¹. The k el at 1 h [10] was 0.000275 s⁻¹, the k el at 1 h [11] was 0.000663 s⁻¹ and the half-life [12] was 107 min. The half-life [13] was 59.1 min, the half-life [14] was 42.2 min and the half-life [15] was 17.4 min. It also gave a microsomal CLint [16] of 14.7 µL/min/mg, a microsomal CLint [17] of 30.7 µL/min/mg and a microsomal CLint [18] of 29.3 µL/min/mg. The microsomal CLint [19] was 32.9 µL/min/mg, the microsomal CLint [20] was 79.7 µL/min/mg and the recovery at 2 h, 5 µM [21] was 99.9%. The Papp A→B at 2 h, 5 µM [22] was 8.42 ×10⁻⁶ cm/s, the Papp B→A at 2 h, 5 µM [23] was 22.1 ×10⁻⁶ cm/s and the Activity [24] was 267 g. For the same compound, the Activity [25] was 272 g, the Activity [26] was 281 g and the Activity [27] was “Non-Toxic”. It also gave an MTD [28] of over 1000 mg/kg, an IC50 [29] of 29.4 µM and an IC50 [30] of 1.1 µM. The inhibition in vivo at 50 mg/kg (MDA-MB-468 [31]) was 54.6% and the Activity [32] was “Non-Toxic”.

— ChEMBL document CHEMBL4732120, “Discovery of novel PARP/PI3K dual inhibitors with high efficiency against BRCA-proficient triple negative breast cancer” (Eur J Med Chem, 2021)
